Screening results deposited in PubChem by The Scripps Research Institute Molecular Screening Center.
OX1R antag-1: blocks the human orexin 1 receptor | O43613 | actives 0.43% (n = 330,000) | AID 434989 | CHO/OX1R cells, Fluo-8 calcium fluorescence, orexin A | inhibition, % at 5 µM;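 active = inhibition above its plate's threshold, mean inhibition of all tested compounds on the plate plus 3 SD, cut at about 37% in these data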;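 note: 0% = orexin A challenge wells and 100% = SB-334867-A antagonist wells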
OXTR agonist: human OXTR agonism; activation, % at 3 µM; CHO-OTR cells, Fluo-8 calcium fluorescence; normalized: DMSO 0%, oxytocin 100%; AID 2435; actives 0.32% (n = 320,000);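 active = activation above the mean of all tested compounds plus 3 SD, cutoff set per screening run, cut at about 20% in these data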;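 note: peak over basal fluorescence ratio from a 100 s FLIPR kinetic read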
OX1R antag-2: OX1R (human) antagonism; O43613; OX1R-expressing cells, FRET antagonist read-out; inhibition, % at 6.6 µM; actives 1.8% (n = 330,000); AID 485270; in the data active = inhibition mostly above about 38%, no sharp cut-off; inactive = mostly below about 40%;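 note: 0% = agonist challenge alone and 100% = reference antagonist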
CHO parental Ca: counter-screen for OX1R antagonists: effect in parental CHO cells | inhibition, % at 5.6 µM | actives 0.63% (n = 330,000) | parental CHO-K1, ATP-induced calcium, Fluo-8 fluorescence;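 active = inhibition above that plate's mean sample inhibition plus 3 SD, cut at about 26% in these data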;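 note: 0% = ATP-challenged DMSO wells and 100% = DMSO wells without ATP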
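material = parental CHO cells | also added = ATP as calcium-mobilizing challenge | dosing = single point at 5.6 µM | detection = intracellular calcium via Fluo-8 no-wash fluorescent dye | read-out = % inhibition | benchmarks = low control ATP plus DMSO, high control DMSO only | repeats = one well per compound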
OXTR potentiator: potentiators of human oxytocin receptor; P30559; CHO-OTR cells, Fluo-8 calcium fluorescence, potentiator mode; 0% = oxytocin EC15, 100% = EC100; activation, % at 3 µM; actives 0.061% (n = 320,000); AID 2445;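 active = activation above that plate's cutoff, the mean activation of tested compounds plus 3 SD, cut at about 6.6% in these data, passing the limit was not always enough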;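 note: 100% uses oxytocin at 75 nM as the full agonist control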
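test system = CHO-OTR cells, human receptor | compound = single-point 3.0 µM | schedule = 6 min compound pre-incubation at room temperature, 100 s kinetic read | signal = Fluo-8 no-wash calcium dye fluorescence, excitation 470-495 nm, emission 515-575 nm | repeats = single well per compound, singlicate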
V1R ag counter: counter-screen for oxytocin receptor agonists: human V1a receptor agonists; P37288; CHO-V1R cells, Fluo-8 calcium fluorescence, agonist mode; 0% DMSO, 100% 3 nM vasopressin; activation, % at 3 µM; actives 0.25% (n = 320,000);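 active = activation above the mean activation of all tested compounds plus 3 SD, per screening run, cut at about 20% in these data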;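 note: signal is peak over basal fluorescence ratio across a 100 second FLIPR read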
Target sequence (P37288 whole entry, looked up): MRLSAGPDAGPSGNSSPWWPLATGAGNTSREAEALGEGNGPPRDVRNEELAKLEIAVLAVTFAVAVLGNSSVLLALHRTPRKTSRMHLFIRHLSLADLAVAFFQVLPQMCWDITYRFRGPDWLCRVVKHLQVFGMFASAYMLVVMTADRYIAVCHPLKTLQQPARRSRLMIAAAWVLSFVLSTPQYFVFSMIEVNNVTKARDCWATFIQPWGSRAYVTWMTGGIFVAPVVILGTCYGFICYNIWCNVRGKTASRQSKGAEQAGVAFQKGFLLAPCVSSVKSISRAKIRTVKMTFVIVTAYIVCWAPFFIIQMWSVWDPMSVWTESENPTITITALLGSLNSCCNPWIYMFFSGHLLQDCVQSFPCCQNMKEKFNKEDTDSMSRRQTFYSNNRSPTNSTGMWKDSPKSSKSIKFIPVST
* hit, by the source's call; . = no result shown. Rows were chosen to be rich in hits. Some 2.6% of all compounds tested hit in one or more screens of this group.

SMILES	OX1R antag-1	OXTR agonist	OX1R antag-2	CHO parental Ca	OXTR potentiator	V1R ag counter
Cc1nnc(SCC(=O)N(CC(C)C)C2CCS(=O)(=O)C2)s1 (centres undefined)	0.8	-0.4	0.3	4.4	-1.7	0.3
CC(=O)Nc1cccc(C(=O)NNC(=O)c2n[nH]c(=O)c3ccccc23)c1	-5.5	1.2	4.5	-21.8	-5.9	0.9
Cc1ccc(C(=O)NNC(=O)c2n[nH]c(=O)c3ccccc23)cc1C	13.9	-1.6	19.4	-13.8	-9.9	0.1
CN(C)C1(CN=Cc2cc(Cl)cc([N+](=O)[O-])c2O)CCCCC1	-12.1	1.9	43.3*	-7.7	-0.9	2.5
Cc1ccc(C(C(=O)NC2CCCCC2)N2CCC3(CC2)OCCO3)cc1 (centres undefined)	-21.4	-0.8	10.7	-2.9	5.5	-1.2
Cc1ccc(Cn2c(=N)c(C(=O)NCC3CCCO3)cc3c(=O)n4ccccc4nc32)cc1 (centres undefined)	-11.0	-0.2	56.2*	-8.1	0.5	0.0
CCN(C[C@H]1N[C@@](C)(C(=O)OC)[C@H]2C(=O)N(Cc3ccccc3)C(=O)[C@@H]12)C(=O)Nc1ccc(C)cc1	-13.2	1.3	-7.4	-22.6	-1.2	2.6
COc1ccccc1CCC(=O)N(C)C1CCCN(Cc2ccccc2F)C1 (centres undefined)	-33.4	-2.0	9.8	-20.3	-0.2	-0.2
O=C(Nc1ccc([N+](=O)[O-])cc1)Nc1nc(-c2ccc(Cl)s2)cs1	27.7	16.6	27.6	57.2*	-11.0	6.6
Cc1ccc([N+](=O)[O-])c(NC2OC(CO)C(O)C2O)c1 (centres undefined)	-12.1	0.5	24.3	-11.4	1.7	-0.2
Cc1c(N(C)S(=O)(=O)c2ccc(Cl)c(C(=O)N3CCC(C(N)=O)CC3)c2)c(=O)n(-c2ccccc2)n1C	-5.6	0.7	-2.8	3.5	-4.9	0.3
O=C(CN1C(=O)NC2(CCCCC2)C1=O)NCCCSc1ccccc1	-2.5	-0.1	1.7	-19.0	-2.9	0.4
CN(NS(=O)(=O)c1ccc(Br)cc1)c1nc(C(F)(F)F)nc2ccccc12	-16.5	12.8	62.7*	16.6	-18.7	9.1
COc1ccccc1C(=O)COC(=O)Cc1ccccc1F	-5.6	-1.6	3.3	-8.2	-2.1	-0.4
O=C1NC(=Nc2ccc3ccccc3c2)S/C1=C/c1ccco1	5.4	-2.1	42.4*	-13.5	-7.4	-1.7
Cc1nc(Nc2ccc(C(=O)O)cc2)nc(Nc2ccc(C(=O)O)cc2)c1[N+](=O)[O-]	-2.0	-0.6	42.3*	0.8	-8.3	-0.1
COc1ccc(C(=O)COc2ccc(C)cc2NC(C)=O)cc1	-18.1	2.4	4.5	-5.2	-5.6	1.4
COc1ccccc1OC(=O)Nc1ccc(Cl)cc1	-2.8	12.1	10.2	31.2*	-18.1	12.3
N#Cc1cc(Nc2c(N)nc[nH]c2=O)c([N+](=O)[O-])cc1C#N	3.5	0.9	48.1*	2.3	2.5	0.4
Cc1ccc(-n2nnnc2SCc2nnc(-c3ccccc3Br)o2)c(C)c1	62.8*	1.1	44.4*	25.3	-11.5	1.9
CC1=C(C(=O)NC2CCCc3c2cnn3-c2cccc(C)c2C)OCCO1 (centres undefined)	14.9	7.1	67.3*	13.7	-13.7	9.3
CC1(C)Cc2c(sc(NC(=O)c3ccc(C(=O)c4ccccc4)cc3)c2C(N)=O)C(C)(C)N1	28.4	16.8	3.2	29.1*	-14.8	8.7
O=C(Nc1ccc2ccccc2c1)c1ccc(Cl)cc1Cl	-26.5	-1.7	12.9	5.3	-12.5	0.3
O=C1NCCCC1C(=O)N/N=C/c1cccc([N+](=O)[O-])c1 (centres undefined)	2.3	0.0	24.5	6.6	-7.3	2.4
C=CCS/C(N)=N\N=C\c1cc(Br)cc([N+](=O)[O-])c1O	0.1	2.8	55.8	0.6	2.0	3.3
CNC(=O)/C(C#N)=c1\s/c(=C/C(=O)OC)c(=O)n1-c1ccccc1	-12.4	-0.9	68.9*	-1.8	-12.1	1.2
Nc1ncnc2c1ncn2[C@@H]1O[C@H](CNCc2ccc(-c3cc(C(F)(F)F)ccc3Cl)o2)[C@@H](O)[C@H]1O	-9.2	.	0.1	-16.4	.	.
O=C(N/N=C/c1cc(Cl)cc(Cl)c1O)c1ccncc1	7.6	28.6*	36.5	9.1	-10.0	27.5*
